Active and inactive are the calls of the source. No cut-off for these calls is given here.
Key:
[1] = Drug degradation in phosphate buffer assessed as H2S release by measuring test compound half life at 40 uM measured every 5 mins in presence of L-cysteine by UV-Vis spectrometry; assay type: physicochemical
Procedure, shortened: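 Sulfide release at 37.5 °C: donor (40 mM THF stock) added to pH 7.4 phosphate buffer with 1.0 mM L-cysteine; aliquots taken every 5 min into zinc acetate/N,N-dimethyl-1,4-phenylenediamine/FeCl3 in HCl, A670 read 15 min later; H2S quantified against Na2S standard curve (5–150 μM); release curve plotted vs time; four independent experiments.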

L02 = test: Cytotoxicity against human LO2 cells assessed as reduction in cell survival after 24 hrs by MTT assay; assay type: cell-based; conditions: L02, 24 h
[2] = Drug degradation in phosphate buffer assessed as H2S release by measuring test compound half life at 40 uM measured every 5 mins in presence of TECP by UV-Vis spectrometry; assay type: physicochemical
Procedure, shortened: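 Sulfide release at 37.5 °C: donor (40 mM THF stock) added to pH 7.4 phosphate buffer with 1.0 mM TECP; aliquots taken every 5 min into methylene blue cocktail (zinc acetate, N,N-dimethyl-1,4-phenylenediamine, FeCl3 in HCl), A670 read 15 min later; H2S from Na2S calibration curve; concentration vs time curve; four independent experiments.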

HepG2 = test: Cytotoxicity against human HepG2 cells assessed as reduction in cell survival after 24 hrs by MTT assay; assay type: cell-based; conditions: HepG2, 24 h
RAW264.7 [3] = test: Antiinflammatory activity in mouse RAW264.7 cells assessed as reduction in LPS-induced TNFalpha levels incubated for 24 hrs post LPS induction by ELISA; assay type: functional, cell-based
Procedure, shortened: (§1)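 LPS (1 μg/mL) for 4 h, then compound at 10, 50, 100 μM for 24 h; cells lysed in RIPA, spun 12,000×g 10 min, protein normalised by BCA to 0.1 mg/mL; target (TNF-α, HO-1, IL-10 or COX-2) quantified by sandwich ELISA kit with mouse-specific polyclonal antibodies; four independent experiments.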

[4] = (§2) Cytotoxicity against mouse RAW264.7 cells assessed as cell viability at 10 to 100 uM treated for 24 hrs post LPS induction by MTT assay; assay type: cell-based; conditions: RAW264.7 cells, read-out: Activity
Procedure, shortened: (§3)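 Macrophages in high-glucose DMEM + 10% heat-inactivated FBS, 2 mM glutamine, 37 °C, 5% CO2; exposed 24 h to 10, 50, 100 μM with or without LPS 1 μg/mL; MTT added 4 h, formazan dissolved in DMSO, A570, expressed as % of control; four independent experiments.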

[5] = target: T1, Nitric oxide synthase, inducible (Mus musculus) (UniProt P29477); test: Inhibition of iNOS in mouse RAW264.7 cells assessed as reduction in LPS-induced NO production administered for 24 hrs post LPS induction by Griess method; assay type: cell-based
T1 sequence (whole entry): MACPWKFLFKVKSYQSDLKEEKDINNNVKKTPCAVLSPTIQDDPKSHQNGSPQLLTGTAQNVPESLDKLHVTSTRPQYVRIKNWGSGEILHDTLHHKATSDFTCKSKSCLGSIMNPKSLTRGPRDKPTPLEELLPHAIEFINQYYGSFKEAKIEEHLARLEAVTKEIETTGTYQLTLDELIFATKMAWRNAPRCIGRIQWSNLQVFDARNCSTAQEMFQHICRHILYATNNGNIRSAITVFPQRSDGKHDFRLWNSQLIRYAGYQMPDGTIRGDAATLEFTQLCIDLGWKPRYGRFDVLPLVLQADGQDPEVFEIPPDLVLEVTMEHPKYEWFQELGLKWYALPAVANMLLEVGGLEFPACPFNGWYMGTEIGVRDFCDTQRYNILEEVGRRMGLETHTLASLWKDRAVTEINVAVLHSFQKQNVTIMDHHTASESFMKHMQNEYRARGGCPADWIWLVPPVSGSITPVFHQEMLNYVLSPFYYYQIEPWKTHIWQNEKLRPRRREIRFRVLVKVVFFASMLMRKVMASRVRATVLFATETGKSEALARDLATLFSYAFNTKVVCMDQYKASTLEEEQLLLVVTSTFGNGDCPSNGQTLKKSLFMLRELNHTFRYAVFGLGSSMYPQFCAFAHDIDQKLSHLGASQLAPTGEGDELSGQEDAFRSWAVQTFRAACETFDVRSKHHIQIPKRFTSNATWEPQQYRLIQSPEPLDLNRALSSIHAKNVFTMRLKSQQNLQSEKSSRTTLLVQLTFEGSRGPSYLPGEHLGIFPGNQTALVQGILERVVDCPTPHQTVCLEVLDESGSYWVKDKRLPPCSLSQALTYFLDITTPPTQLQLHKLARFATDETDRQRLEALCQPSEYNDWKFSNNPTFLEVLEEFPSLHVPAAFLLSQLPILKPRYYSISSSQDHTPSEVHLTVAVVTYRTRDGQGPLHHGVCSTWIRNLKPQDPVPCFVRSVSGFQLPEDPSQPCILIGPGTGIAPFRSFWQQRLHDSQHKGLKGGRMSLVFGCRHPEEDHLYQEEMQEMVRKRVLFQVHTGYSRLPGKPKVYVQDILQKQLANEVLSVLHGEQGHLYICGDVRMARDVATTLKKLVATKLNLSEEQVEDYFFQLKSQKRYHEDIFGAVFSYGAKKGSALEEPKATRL
Procedure, shortened: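 RAW264.7 cells stimulated with LPS 1 μg/mL for 4 h, then compound (10, 50, 100 μM) for 24 h; culture medium reacted with Griess reagents I and II, absorbance 570 nm; nitrite from sodium nitrite standard curve (0–100 μM in medium); four independent experiments, mean ± SD.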

[6] = (§4) Cytotoxicity against mouse RAW264.7 cells assessed as cell viability at 10 to 100 uM treated for 24 hrs in absence of LPS by MTT assay; assay type: cell-based; conditions: RAW264.7 cells, read-out: Activity; procedure, shortened: as §3
RAW264.7 [7] = test: Antiinflammatory activity in mouse RAW264.7 cells assessed as increase in LPS-induced IL10 levels at 10 to 100 uM incubated for 24 hrs post LPS induction by ELISA; assay type: functional, cell-based; procedure, shortened: as §1
RAW264.7 [8] = test: Antiinflammatory activity in mouse RAW264.7 cells assessed as increase in LPS-induced HO-1 expression incubated for 24 hrs post LPS induction by ELISA; assay type: functional, cell-based; procedure, shortened: as §1
RAW264.7 [9] = test: Antiinflammatory activity in mouse RAW264.7 cells assessed as increase in IL10 levels at 10 to 100 uM measured after 24 hrs in absence of LPS by ELISA; assay type: functional, cell-based
Procedure, shortened: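 Macrophages exposed 24 h to 10, 50, 100 μM without LPS; lysates (RIPA, 12,000×g spin) normalised by BCA to 0.1 mg/mL protein; IL-10 measured by mouse-specific sandwich ELISA kit; four independent experiments, mean ± SD.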

RAW264.7 [10] = test: Antiinflammatory activity in mouse RAW264.7 cells assessed as increase in LPS-induced HO-1 expression at 100 uM incubated for 24 hrs post LPS induction by ELISA relative to contol; assay type: functional; procedure, shortened: as §1
RAW264.7 [11] = test: Inhibition of LPS-induced COX2 expression in mouse RAW264.7 cells at 10 to 100 uM incubated for 24 hrs post LPS induction by ELISA; assay type: functional, cell-based; procedure, shortened: as §1
RAW264.7 [12] = test: Antiinflammatory activity in mouse RAW264.7 cells assessed as LPS-induced TNFalpha levels at 100 uM incubated for 24 hrs post LPS induction by ELISA relative to control; assay type: functional; procedure, shortened: as §1
RAW264.7 [13] = test: Inhibition of LPS-induced COX2 expression in mouse RAW264.7 cells at 100 uM incubated for 24 hrs post LPS induction by ELISA relative to control; assay type: functional; conditions: RAW264.7, 24 h, read-out: INH; procedure, shortened: as §1
RAW264.7 [14] = test: as §2; assay type: cell-based; conditions: raw264.7, 24 h, 100 µM; procedure, shortened: as §3
RAW264.7 [15] = test: as §4; assay type: cell-based; conditions: raw264.7, 24 h, 100 µM; procedure, shortened: as §3
Danio rerio [16] = species on record: Danio rerio; test: Toxicity in AB zebrafish embryo assessed as rate of embryo malformation at 0.5 to 20 uM measured at 96 hrs post fertilization by stereoscopic dissecting light microscopic analysis relative to DMF; assay type: organism-based; conditions: in vivo
Procedure, shortened: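 AB embryos exposed from 4 hpf through 96 hpf to compound or DMF vehicle (1:1000); malformations scored at 96 hpf under stereoscopic dissecting microscope; 100 embryos per group in three replicates; three independent experiments, mean ± SD.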

Danio rerio [17] = species on record: Danio rerio; test: Toxicity in AB zebrafish embryo assessed as reduction in hatching rate of embryos up to 5 uM measured at 48 hrs post fertilization by dissecting light microscopic analysis; assay type: organism-based; conditions: in vivo
Procedure, shortened: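 AB embryos exposed from 4 to 72 hpf to compound (0.5–20 μM) or DMF vehicle (1:1000), one embryo per well; hatch rate scored at 48 hpf; n=100 per group in three replicates; three independent experiments, mean ± SD.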

Row | half-life at 40 µM [2] [min] | SMILES | IC50 (L02) [µM] | IC50 (HepG2) [µM] | also measured
1 | 7.1 | NC(=S)c1ccc(OC(=O)c2ccccc2Cl)cc1 | 1090 | 1060 | 
2 | 3.3 | CC(C(=O)Oc1ccc(C(N)=S)cc1)c1ccc(-c2ccccc2)c(F)c1 (stereo not drawn) | > 800 | 1680 | 
3 | 9.8 | CC(C(=O)Oc1ccc(C(N)=S)cc1)c1cccc(C(=O)c2ccccc2)c1 (stereo not drawn) | 1180 | 1070 | 
4 | 13.4 | COc1ccc2cc(C(C)C(=O)Oc3ccc(C(N)=S)cc3)ccc2c1 (stereo not drawn) [ATB-346] | 3610 | 228 | Activity (RAW264.7 [3]): Dose-dependent effect; viability at 24 h, up to 100 µM [4]: 70 to 110%; inhibition [5]: Dose-dependent effect; viability at 24 h, up to 100 µM [6]: 70 to 110%; Activity (RAW264.7 [7]): Active; Activity (RAW264.7 [8]): Dose-dependent effect; Activity (RAW264.7 [9]): Active; fold change (FC) (RAW264.7 [10]): <=2; inhibition (RAW264.7 [11]): Active
5 | 1.9 | O=C(/C=C/c1ccccc1)Oc1ccc(-c2cc(=S)ss2)cc1 | 536 | 1080 | 
6 | 4.4 | NC(=S)c1ccc(OC(=O)/C=C/c2ccccc2)cc1 | > 800 | 410 | 
7 | 14.4 | NC(=S)c1ccc(OC(=O)c2ccc(Cl)cc2)cc1 | > 800 | 1060 | 

More lines, now with the values behind:

Row | SMILES | half-life at 40 µM [2] [min] | IC50 (L02) [µM] | IC50 (HepG2) [µM] | also measured
8 | O=C(O)CCCCC1CCSS1 (stereo not drawn) [LIPOIC ACID, ALPHA] |  |  |  | half-life at 40 µM [1]: 118 min
9 | CC1=C(CC(=O)Oc2ccc(C(N)=S)cc2)c2cc(F)ccc2/C1=C\c1ccc([S+](C)[O-])cc1 (stereo not drawn) | 3.1 | 1480 | 1080 | 
10 | O=C(CCCCC1CCSS1)Oc1ccc2ccc(=O)oc2c1 (stereo not drawn) |  | 2540 | 917 | half-life at 40 µM [1]: 4.6 min
11 | CC(C)Cc1ccc(C(C)C(=O)Oc2ccc(-c3cc(=S)ss3)cc2)cc1 (stereo not drawn) | 1.4 | 889 | 923 | Activity (RAW264.7 [3]): Dose-dependent effect; Activity (RAW264.7 [12]): 5 - 20%; viability at 24 h, up to 100 µM [4]: 70 to 110%; inhibition [5]: Dose-dependent effect; viability at 24 h, up to 100 µM [6]: 70 to 110%; Activity (RAW264.7 [7]): Active; Activity (RAW264.7 [8]): Dose-dependent effect; Activity (RAW264.7 [9]): Active; fold change (FC) (RAW264.7 [10]): >3; inhibition at 100 µM (RAW264.7 [13]): 60%
12 | NC(=S)c1ccccc1 | 0.9 |  |  | 
13 | COc1ccc2c(c1)c(CC(=O)Oc1ccc(-c3cc(=S)ss3)cc1)c(C)n2C(=O)c1ccc(Cl)cc1 | 1.8 | 337 | 3290 | Activity (RAW264.7 [3]): Dose-dependent effect; Activity (RAW264.7 [12]): 5 - 20%; Activity (RAW264.7 [14]): Non-Toxic; inhibition [5]: Dose-dependent effect; Activity (RAW264.7 [15]): Non-Toxic; Activity (RAW264.7 [7]): Active; Activity (RAW264.7 [8]): Dose-dependent effect; Activity (RAW264.7 [9]): Active; fold change (FC) (RAW264.7 [10]): <=2; Activity (Danio rerio [16]): 2%; Activity (Danio rerio [17]): Toxic; inhibition (RAW264.7 [11]): Active
14 | COc1ccc2cc(C(C)C(=O)Oc3ccc(-c4cc(=S)ss4)cc3)ccc2c1 (stereo not drawn) | 3.1 | 1040 | 1120 | 
15 | CC(C(=O)Oc1ccc(-c2cc(=S)ss2)cc1)c1cccc(C(=O)c2ccccc2)c1 (stereo not drawn) | 3.4 | 544 | 1280 | 
16 | Oc1ccc(-c2cc(=S)ss2)cc1 | 3.9 |  |  | 
